The list is not random: actives were taken first. Their share in the collection is about 3.1%.
UBC13 inh: blocks human UBC13 polyubiquitin chain formation; P61088; TR-FRET; inhibition, % at 20 µM; 0.47% of 330,000 active; AID 485273; in the data active = inhibition above about 45%, passing the limit was not always enough
MEKK2mut PB1 HTS: signal of MEK5 binding to mutant human MEKK2 PB1 domain; bead flow cytometry, Alexa488-MEK5 binding to MEKK2 mutant; percent response, % at 10 µM; 0.35% of 290,000 active; in the data active = percent response above about 24%, passing the limit was not always enough
MEKK3 PB1 HTS: MEKK3-MEK5 PB1 interaction, increase or decrease; Q99759; bead-based flow cytometry, Alexa488-MEK5 binding to MEKK3; actives lie on both sides; 0 = blocked by unlabeled MEK5, 100 = vehicle; binding response (% of control), % at 10 µM; 1.4% of 290,000 active;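 active = binding response more than 3 SD above or below the average of its plate-row segment, actives on both sides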;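 also: Alexa488 bead fluorescence after subtracting the streptavidin-only scavenger bead signal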
Target sequence (Q99759 whole entry, looked up): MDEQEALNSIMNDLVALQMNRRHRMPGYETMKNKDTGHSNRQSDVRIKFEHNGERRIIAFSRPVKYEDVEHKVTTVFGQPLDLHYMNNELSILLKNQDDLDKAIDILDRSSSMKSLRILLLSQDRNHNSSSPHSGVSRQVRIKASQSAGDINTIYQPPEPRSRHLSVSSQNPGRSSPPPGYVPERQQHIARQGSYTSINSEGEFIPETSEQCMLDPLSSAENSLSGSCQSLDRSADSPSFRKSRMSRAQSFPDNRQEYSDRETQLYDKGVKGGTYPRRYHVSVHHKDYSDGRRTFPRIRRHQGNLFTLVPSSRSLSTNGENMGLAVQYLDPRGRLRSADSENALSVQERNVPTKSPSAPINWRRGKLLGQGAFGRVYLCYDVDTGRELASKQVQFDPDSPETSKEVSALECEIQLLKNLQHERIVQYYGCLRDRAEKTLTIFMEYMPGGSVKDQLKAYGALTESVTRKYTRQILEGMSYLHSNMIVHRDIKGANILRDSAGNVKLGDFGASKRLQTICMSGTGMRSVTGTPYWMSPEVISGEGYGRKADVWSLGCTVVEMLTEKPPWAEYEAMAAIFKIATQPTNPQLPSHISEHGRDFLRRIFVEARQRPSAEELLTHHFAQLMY
Apaf-1 inh: blocks human Apaf-1 apoptosome activity; O14727; reconstituted apoptosome caspase-3 activity, DEVD-Rh110 fluorescence; inhibition, % at 20 µM; 0.71% of 330,000 active; AID 489030; active = inhibition of at least 40% at 20 µM
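Material: biochemical Apaf-1 apoptosome reconstitution. Medium: Hepes buffer, pH 7.5. Also added: cytochrome c activation, bis-DEVD rhodamine 110 substrate. Timing: 30 min compound preincubation, 50 min activation, room temperature. Measured by: rhodamine 110 fluorescence at Ex 480/Em 540 nm.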
PREPL inhibitor: inhibits the human prolyl oligopeptidase-like enzyme. Q4J6C6. AID 2751. inhibition, % at 5.96 µM. 0.68% of 320,000 active. recombinant PREPL, fluorescence polarization activity-based probe; in the data active = inhibition above about 43%
MEKK2wt PB1 HTS: raises or lowers MEK5 binding to wildtype human MEKK2 PB1 domain; Q9Y2U5; bead flow cytometry, Alexa488-MEK5 binding to MEKK2 WT; actives lie on both sides; binding response (% of control), % at 10 µM; 1.1% of 290,000 active; in the data active = binding response below about 67% or above about 130%
Apaf-1 inh conf2: Apaf-1 inhibition, single-dose confirmed; shares compounds with Apaf-1 inh; reconstituted apoptosome, caspase-3 DEVD-Rh110 fluorescence; inhibition, % at 20 µM; 25% of 1,800 active; AID 504614;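 active = mean inhibition of at least 40% at 20 µM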
Rh110 interf inh: Rh110 signal interference in Apaf-1 inhibitor counter-screen; activation (fluorescence interference), % at 20 µM; 1,800 tested, under 10 active; Rh110 fluorescence interference, quenched caspase reaction; shares compounds with Apaf-1 inh;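 active = signal rise of 40% or more at 20 µM, treated as a fluorescence artifact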
Fluor interf inh: Apaf-1 inhibitor counter-screen fluorescence artifact; shares compounds with Apaf-1 inh; fluorescence interference counterscreen, Apaf-1 assay format; IC50, µM; 460 tested, under 10 active; AID 588538; call rule not given here
Numbers stand for hits; - = inactive; . = not tested or not shown.

SMILES	UBC13 inh	MEKK2mut PB1 HTS	MEKK3 PB1 HTS	Apaf-1 inh	PREPL inhibitor	MEKK2wt PB1 HTS	Apaf-1 inh conf2	Rh110 interf inh	others
C=CCn1c(N)c(C(=O)NCC2CCCO2)c2nc3ccccc3nc21 (centres undefined)	-	-	-	77.7	-	-	-	-
O=C1NC2=C(CCc3ccccc32)C(c2ccccc2)N1 (centres undefined)	-	-	-	91.5	-	-	-	-
CCOC(=O)C1CCN(C(=O)Cn2cnc3sc(C)c(S(=O)(=O)N4CCOCC4)c3c2=O)CC1	-	-	-	-	-	-	.	.
COC(=O)c1ccccc1NC1=C/C(=N\S(=O)(=O)c2ccc(C(=O)O)cc2)c2ccccc2C1=O	-	-	-	95	-	-	97	-	Fluor interf inh=-
CN(C)c1cccc(C(=O)NNC(=O)CN2C(=O)C3CC=CCC3C2=O)c1 (centres undefined)	-	.	.	-	-	.	.	.
CN1CCN(S(=O)(=O)c2ccc(SCCOc3ccc(Cl)cc3)nc2)CC1	-	.	.	50.7	-	.	-	-
S=c1[nH]c2cc(Cl)c3cccnc3c2o1	-	-	-	46	-	-	-	-
O=C1C(NS(=O)(=O)c2cccs2)=C(N2CCN(c3cccc(C(F)(F)F)c3)CC2)C(=O)c2ccccc21	-	.	.	47.5	-	.	-	-
COc1ccc(N=C2C(=Nc3ccc(OC)cc3)N(c3ccc(OC)cc3)C(=S)N2c2ccccc2)cc1	-	-	-	75	-	-	-	-
Cc1ccc(NC(=O)CNC(=O)Cc2cccc3ccccc23)c(O)c1	-	.	.	-	-	.	.	.
Cc1ccc(C(=O)NNc2cc(N3CCCC3)nc(N3CCCC3)n2)cc1	-	-	-	97.0	-	-	88.7	-	Fluor interf inh=-
COc1ccc(-c2csc(NC(=S)NC(=O)c3ccco3)n2)cc1	-	-	-	-	-	-	.	.
CC(Oc1ccc(Br)cc1)C(=O)NCC(C)(C)N1CCOCC1 (centres undefined)	-	.	.	47	-	.	-	-
O=C1C=C(c2ccc(OC(F)(F)F)cc2)C[C@@H](c2ccc(F)cc2)C1	-	.	.	54.1	-	.	-	-
CCOC(=O)N1CCC(NC(=O)CN2C(=O)CSc3ncccc32)CC1	-	-	-	62.8	-	-	-	-
Cc1ccc(Oc2nc(CN3CCOCC3)nc3sc4c(c23)CCC(C)C4)cc1 (centres undefined)	-	-	-	40.5	-	-	-	-
Cc1ccc(C(=O)N/N=C/c2ccc(-c3ccccc3[N+](=O)[O-])o2)cn1	-	-	-	75	-	-	-	-
CCOC(=O)c1c(CN(C)C)n(C)c2c(O)c(N=NC(N)=O)c3ccc(Br)cc3c12	-	-	-	95.1	-	-	52.9	-	Fluor interf inh=-
O=C(O)c1ccc(/C=N/Nc2ccc(S(=O)(=O)N3CCCC3)cc2[N+](=O)[O-])cc1	-	-	-	-	-	-	.	.
CCCN(CC(=O)Nc1ccccc1C)C(=O)c1sc2ccccc2c1Cl	-	.	.	61	-	.	44	-	Fluor interf inh=-
Cc1ccc(Oc2nc(CN3CCOCC3)nc3sc4c(c23)CCC(C)C4)cc1C (centres undefined)	-	-	-	-	-	-	.	.
O=C(c1ccc(S(=O)(=O)N2CCCCCC2)cc1)N1CCN(c2ccccc2F)CC1	-	-	-	-	-	-	.	.
Cc1ccc(NC(=O)C2COc3ccccc3O2)cc1S(=O)(=O)N1CCOCC1 (centres undefined)	-	.	.	-	-	.	.	.
CCc1nnc(NC(=O)c2c(OC)cccc2OC)s1	-	-	-	-	-	-	.	.
CCOC(=O)c1ccc(N2CSC3=C(C#N)C(c4cccs4)CC(=O)N3C2)cc1 (centres undefined)	-	-	-	54.7	-	-	-	-
SMILES	UBC13 inh	MEKK2mut PB1 HTS	MEKK3 PB1 HTS	Apaf-1 inh	PREPL inhibitor	MEKK2wt PB1 HTS	Apaf-1 inh conf2	Rh110 interf inh	others
C#CCOCCOCCOCCNc1nc(N2CCN(C(=O)[C@H]([C@@H](C)CC)n3cc([C@@H](N)CO)nn3)CC2)nc(N2CCN(C(=O)[C@H](CCCCN)n3cc([C@@H](N)C(C)CC)nn3)CC2)n1 (some centres undefined)	-	-	-	-	-	-	.	.
NC(=O)C1CCN(C2=C(NS(=O)(=O)c3ccc(Br)cc3)C(=O)c3ccccc3C2=O)CC1	-	-	-	66	-	-	48	-	Fluor interf inh=-
COC(=O)c1ccccc1S(=O)(=O)N1CCC(C(=O)NC2CCCCC2)CC1	-	.	.	-	-	.	.	.
c1ccc(-c2nc(-c3cccs3)[nH]c2-c2ccccc2)cc1	-	-	-	-	-	-	.	.
CCCCNC(=O)C(C)N(CCN(C)C)C(=O)CCCN1C(=O)NC(c2ccc([N+](=O)[O-])cc2)C(C(=O)OCc2ccccc2)=C1C (centres undefined)	.	.	.	45.3	.	.	-	-
O=c1[nH]c(CN2CCc3ccccc3C2)nc2ccccc12	-	-	-	65	-	-	-	-
Cc1cc2ccccc2n1CCNC(=O)C(C)C	-	-	-	-	-	-	.	.
CC(CCc1ccccc1)NC(=O)CCNC(=O)c1ccccc1Cl (centres undefined)	-	.	.	-	-	.	.	.
Cc1[nH]n(-c2ccccc2)c(=S)c1C=NCCCN=Cc1c(C)[nH]n(-c2ccccc2)c1=S	-	-	-	63	-	-	-	-
CC(C)(C)c1ccc(S(=O)(=O)/N=C2\C=C(NS(=O)(=O)c3ccccc3)C(=O)c3ccccc32)cc1	-	-	-	46	-	-	53	-	Fluor interf inh=-
COc1ccccc1N1CCN(C(c2cccs2)C(C)NS(=O)(=O)c2ccccc2)CC1 (centres undefined)	-	-	-	55	-	-	46	-	Fluor interf inh=-
COC(=O)c1c(C)oc(C)c1S(=O)(=O)N1CCCCC1	-	-	-	-	-	-	.	.
O=C(NN=c1c(=O)c2ccccc2c1=O)c1ccccc1	-	-	-	96	-	-	98	-	Fluor interf inh=-
Cc1ccc(-c2cc(C(=O)NCCCN3CCOCC3)c3ccc(Cl)c(C)c3n2)cc1	-	-	-	55.5	-	-	-	-
COCC(=O)N1CCC(Oc2ccc(C(=O)NCCCC3CCCC3)cc2)CC1	-	-	-	-	.	-	.	.
CC(C)(O)C#Cc1ccc(C(=O)N2CCC(C(N)=O)(N3CCCCC3)CC2)o1	-	-	-	-	.	-	.	.
COc1ccc(OCC(O)CN(CCO)CC(O)Cn2ccc3ccccc32)cc1 (centres undefined)	-	-	-	-	-	-	.	.
Cc1cccc(N(Cc2ccccc2)C(=O)C2CCN(C(=O)c3ccccc3C)CC2)c1	-	.	.	48	-	.	-	-
Cc1ccccc1NC(=O)CN1C(=O)NC2(CCc3ccccc32)C1=O (centres undefined)	-	.	.	-	-	.	.	.

Assay outcomes from PubChem.
